Measured values pooled from the literature.
Each line is one published result; the experiments were not run side by side.
Target: 1-phosphatidylinositol 3-phosphate 5-kinase (PIKFYVE, Homo sapiens, UniProt Q9Y2I7)

COc1ncc2cc3ccccc3nc2c1C#N  remaining binding (cell-free assay, competition with immobilised ligand; 5 µM): 90%
O=C(c1ccc(Nc2ncc(Cl)c(-c3ccc(Cl)s3)n2)cc1)N1CCC(N2CCCC2)CC1  remaining binding (binding, competition with immobilised ligand; 1 µM): 32%
COc1cnc(Nc2cccc(S(N)(=O)=O)c2)nc1N1CCN(c2ccccc2)CC1  remaining binding (binding, competition with immobilised ligand; 1 µM): 85%
CN(c1ccnc(CNc2nc(Nc3ccc4c(c3)CC(=O)N4)ncc2C(F)(F)F)n1)S(C)(=O)=O  remaining binding (cell-free assay, competition with immobilised ligand; 1 µM): 100%
CN(CCCC(F)(F)F)c1nccc(-c2cnn3ncccc23)n1  remaining binding (binding; 1 µM): 45%
O=C(NCC1CCOCC1)c1n[nH]cc1NC(=O)c1c(F)cccc1F  remaining binding (binding, competition with immobilised ligand; 1 µM): 100%
O=C(c1ccc(Nc2nccc(-c3cc4ccccc4s3)n2)cc1)N1CCC(N2CCCC2)CC1  remaining binding (binding, competition with immobilised ligand; 1 µM): 0.6%
c1cnn2ncc(-c3ccnc(N4CCC45COC5)n3)c2c1  remaining binding (binding; 1 µM): 92%
CO[C@H]1CC[C@H](CNc2ccc(S(=O)(=O)NC(=O)c3ccc(N4CCN(CC5=C(c6ccc(Cl)cc6)CC(C)(C)CC5)CC4)cc3Oc3cnc4[nH]ccc4c3)cc2[N+](=O)[O-])CC1  remaining binding (cell-free assay, competition with immobilised ligand; 1 µM): 89%
O=C(NCCCN1CCOCC1)c1ccc(Nc2nccc(-c3cc4ccccc4s3)n2)cc1  remaining binding (binding, competition with immobilised ligand; 1 µM): 0.3%
CSc1cccnc1N1CCN(Cc2nc3ccccc3[nH]2)CC1  remaining binding (cell-free assay, competition with immobilised ligand; 1 µM): 100%
CN(C)c1nccc(-c2cnn3ncccc23)n1  remaining binding (binding; 1 µM): 100%
c1cncc(-c2cccc(Nc3nccc(NC4CCCCC4)n3)c2)c1  remaining binding (binding, competition with immobilised ligand; 10 µM): 29%
COc1ccc2c(c1)O[C@@H](c1ccc(OC)c(OC)c1)C[C@H]2NC(=O)C1(c2ccc3c(c2)OC(F)(F)O3)CC1  remaining binding (cell-free assay, competition with immobilised ligand; 1 µM): 100%
FC(F)(F)Oc1cccc(-c2cnc3ccc(-c4ccncc4)nn23)c1  remaining binding (cell-free assay, competition with immobilised ligand; 5 µM): 2.4%
COc1cc(-c2cn(C3CCc4c(F)cccc4N(CC(F)(F)F)C3=O)nn2)ccc1-n1cnc(C)c1 (stereo not shown)  remaining binding (cell-free assay, competition with immobilised ligand; 1 µM): 100%
N[C@@H]1CCN(c2nccc(-c3cnn4ncccc34)n2)C1  remaining binding (binding; 1 µM): 78%
CS(=O)(=O)N1CCCC(NC(=O)[C@H](CCC2CCCCC2)NC(=O)c2ccc(CNc3ncnc4c3nnn4-c3ccccc3)cc2)C1 (stereo partly shown)  remaining binding (cell-free assay, competition with immobilised ligand; 0.1 µM): 61%
C[C@@H]1CCN(c2nccc(-c3cnn4ncccc34)n2)C1  remaining binding (binding; 1 µM): 99%
